Data from ChEMBL document CHEMBL1765014, “Non-peptide NK1 receptor ligands based on the 4-phenylpyridine moiety” (Bioorg Med Chem, 2011).
Activity calls are given as the source filed them. No cut-off for these calls is given here.

Experiments:
Substance-P receptor = Substance-P receptor (Homo sapiens, UniProt P25103); test: Displacement of [125I]BH-SP from human recombinant NK1 receptor expressed in CHO cells after 90 mins; format: cell-based
[1] = Antiangiogenic activity in bovine CVEC cell assessed as inhibition of Sar9-SP-sulfone-induced proliferation at 1 uM after 48 hrs by microscopic analysis; format: functional; details: Bos taurus
Procedure, shortened: (§1)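 Subconfluent, synchronized bovine CVEC were stimulated with 10 nM Sar9-SP-sulfone, with or without test compound, for 48 h. Fixed and stained cells were counted microscopically as total cell number per well. Results are expressed as % inhibition of agonist-induced proliferation. Data are means ± SEM of three experiments; Student's t test.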

[2] = Antiangiogenic activity in bovine CVEC cell assessed as inhibition of Sar9-SP-sulfone-induced proliferation at 100 nM after 48 hrs by microscopic analysis; format: functional; details: Bos taurus; procedure, shortened: as §1
[3] = Antiangiogenic activity in bovine CVEC cell assessed as inhibition of Sar9-SP-sulfone-induced cell migration at 1 uM after 4 hrs by microscopic analysis; format: functional; details: Bos taurus
Procedure, shortened: (§2)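 Bovine post-capillary venular endothelial cells (CVEC), cultured as previously described. Cells migrated toward 10 nM Sar9-SP-sulfone with or without test compound in a Neuroprobe microchemotaxis chamber and were evaluated after 4 h. Results are expressed as % inhibition of Sar9-SP-sulfone-induced activity. Data are means ± SEM of three experiments; Student's t test.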

CVEC [4] = test: Antiangiogenic activity in bovine CVEC cell assessed as cell proliferation at 100 nM to 1 uM after 48 hrs by microscopic analysis; format: functional, cell-based; details: Bos taurus; procedure, shortened: as §1
CVEC [5] = test: Antiangiogenic activity in bovine CVEC cell assessed as cell migration at 100 nM to 1 uM after 4 hrs by microscopic analysis; format: functional, cell-based; details: Bos taurus; procedure, shortened: as §2
[6] = Antiangiogenic activity in bovine CVEC cell assessed as inhibition of Sar9-SP-sulfone-induced cell migration at 100 nM after 4 hrs by microscopic analysis; format: functional; details: Bos taurus; procedure, shortened: as §2
[7] = Antiangiogenic activity in bovine CVEC cell assessed as inhibition of Sar9-SP-sulfone-induced proliferation after 48 hrs by microscopic analysis; format: functional, cell-based; details: Bos taurus; procedure, shortened: as §1
[8] = Antiangiogenic activity in bovine CVEC cell assessed as inhibition of Sar9-SP-sulfone-induced cell migration after 4 hrs by microscopic analysis; format: functional, cell-based; details: Bos taurus; procedure, shortened: as §2

Chain of Substance-P receptor (P25103 whole entry): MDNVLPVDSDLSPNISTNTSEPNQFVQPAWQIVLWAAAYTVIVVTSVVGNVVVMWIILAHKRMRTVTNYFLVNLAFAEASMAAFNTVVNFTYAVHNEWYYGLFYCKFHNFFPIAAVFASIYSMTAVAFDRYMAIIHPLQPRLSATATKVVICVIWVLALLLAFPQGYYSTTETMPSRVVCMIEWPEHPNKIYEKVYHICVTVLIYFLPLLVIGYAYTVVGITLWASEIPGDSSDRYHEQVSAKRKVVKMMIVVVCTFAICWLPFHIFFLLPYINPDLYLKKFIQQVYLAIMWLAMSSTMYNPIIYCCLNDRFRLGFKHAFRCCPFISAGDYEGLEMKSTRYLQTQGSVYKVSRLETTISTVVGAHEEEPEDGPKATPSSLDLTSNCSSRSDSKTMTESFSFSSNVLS

SMILES	IC50 (Substance-P receptor) [nM]	also measured
Cc1nccc(-c2ccccc2)c1C(=O)N(C)Cc1cc(C(F)(F)F)cc(C(F)(F)F)c1	98	
Cc1c(C(=O)N(C)Cc2cc(C(F)(F)F)cc(C(F)(F)F)c2)c(-c2ccccc2)cc2nnnn12	57	
Cc1nc(Cl)cc(-c2ccccc2)c1C(=O)N(C)Cc1cc(C(F)(F)F)cc(C(F)(F)F)c1	91	
CN(Cc1cc(C(F)(F)F)cc(C(F)(F)F)c1)C(=O)c1c(-c2ccccc2)ccnc1CCl	52	
Cc1c(C(=O)N(C)Cc2cc(C(F)(F)F)cc(C(F)(F)F)c2)c(-c2ccccc2)cc[n+]1[O-]	32	
Cc1cc(-c2ccccc2)c(C(=O)NCc2cc(C(F)(F)F)cc(C(F)(F)F)c2)c(C)n1	434	
Cc1nc(N2CCN(C)CC2)cc(-c2ccccc2)c1C(=O)NCc1cc(C(F)(F)F)cc(C(F)(F)F)c1	53	inhibition at 1 µM [1]: 76.3%; inhibition at 0.1 µM [2]: 33.5%; inhibition at 1 µM [3]: 100%; Activity (CVEC [4]): inactive; Activity (CVEC [5]): inactive; inhibition at 0.1 µM [6]: 100%
Cc1c(C(=O)N(C)Cc2cc(C(F)(F)F)cc(C(F)(F)F)c2)c(-c2ccccc2)cc2nncn12	53	
Cc1cc(-c2ccccc2)c(C(=O)N(C)Cc2cc(C(F)(F)F)cc(C(F)(F)F)c2)c(C)n1	41	
Cc1nc(Cl)cc(-c2ccccc2)c1C(=O)NCc1cc(C(F)(F)F)cc(C(F)(F)F)c1	270	
Cc1nc(N2CCN(C)CC2)cc(-c2ccccc2)c1C(=O)N(C)Cc1cc(C(F)(F)F)cc(C(F)(F)F)c1	4.8	inhibition at 1 µM [1]: 79.7%; inhibition at 0.1 µM [2]: 7.6%; inhibition at 1 µM [3]: 99%; Activity (CVEC [4]): inactive; Activity (CVEC [5]): inactive; inhibition at 0.1 µM [6]: 100%
Cc1c(C(=O)NCc2cc(C(F)(F)F)cc(C(F)(F)F)c2)c(-c2ccccc2)cc2nnnn12	279	
Cc1c(C(=O)NCc2cc(C(F)(F)F)cc(C(F)(F)F)c2)c(-c2ccccc2)cc2nncn12	698	
COc1ccccc1CNC(=O)c1c(-c2ccccc2)ccnc1C		inhibition at 1 µM [1]: 11%; IC50 [7]: > 1000 nM; IC50 [8]: > 1000 nM; inhibition at 0.1 µM [2]: 0%; inhibition at 1 µM [3]: 9%; inhibition at 0.1 µM [6]: 0%

Further lines, with some results ahead:

IC50 (Substance-P receptor) [nM]	SMILES	also measured
653	Cc1nccc(-c2ccccc2)c1C(=O)NCc1cc(C(F)(F)F)cc(C(F)(F)F)c1	
42	CN(Cc1cc(C(F)(F)F)cc(C(F)(F)F)c1)C(=O)c1c(CO)nc2ccccc2c1-c1ccccc1	
257	Cc1nc2ccccc2c(-c2ccccc2)c1C(=O)NCc1cc(C(F)(F)F)cc(C(F)(F)F)c1	
92	CN(Cc1cc(C(F)(F)F)cc(C(F)(F)F)c1)C(=O)c1cnc2ccccc2c1-c1ccccc1	
235	O=C(NCc1cc(C(F)(F)F)cc(C(F)(F)F)c1)c1c(-c2ccccc2)ccnc1CCl	
227	O=C(NCc1cc(C(F)(F)F)cc(C(F)(F)F)c1)c1c(CO)nc2ccccc2c1-c1ccccc1	
19	Cc1nc2ccccc2c(-c2ccccc2)c1C(=O)N(C)Cc1cc(C(F)(F)F)cc(C(F)(F)F)c1	
342	Cc1c(C(=O)NCc2cc(C(F)(F)F)cc(C(F)(F)F)c2)c(-c2ccccc2)cc[n+]1[O-]	
208	O=C(NCc1cc(C(F)(F)F)cc(C(F)(F)F)c1)c1cnc2ccccc2c1-c1ccccc1	
